Legend:
[1] = system: Rattus norvegicus; assay: Total antihypertensive activity was obtained from the area between compound and control MAP (mean arterial pressure) curves, after (ip) 30 mg/kg administration in spontaneously hypertensive rats (SHR).; format: functional, Artery
Outline: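 SHR dosed once ip at 30 mg/kg in 1% methylcellulose suspension (n = 3), with vehicle-dosed concurrent controls (n = 3). MAP recorded continuously over 24 h; time points 0, 0.25, 0.5, 1, 2, 4, 6, 12, 18 and 24 h used. Value is area between drug and control MAP curves, in mmHg × h.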

[2] = system: Rattus norvegicus; assay: Antihypertensive effects in conscious, unrestrained, spontaneously hypertensive rats after 30 mg/kg i.p. administration.; format: functional; conditions: route intraperitoneal
Outline: (§1)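 SHR housed singly with free access to tap water, overnight recovery before testing. Compound suspended in 1% methylcellulose, given once ip at 30 mg/kg or by oral gavage at 100 mg/kg (n = 3); concurrent controls (n = 3) got 1 mL vehicle by same route. MAP recorded continuously 24 h; value is maximum change from concurrent control, mean ± SEM.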

[3] = system: Rattus norvegicus; assay: Antihypertensive effects in conscious, unrestrained, spontaneously hypertensive rats after 100 mg/kg p.o. administration.; format: functional; conditions: route oral; outline: as §1

For `CN(C)CC(=O)N1C=CC(c2ccccc2)(c2ccccc2)C=C1.Cl`, the Antihypertensive activity [1] was 362 mmHg·h, the “Max change in blood pressure” value [2] was -29 mmHg and the “Max change in blood pressure” value [3] was -12 mmHg.
For `CC1(C)C=CN(/C(=N/c2ccccc2)N2CCCC2)C=C1.O=C(O)/C=C\C(=O)O`, the “Max change in blood pressure” value [2] was 27 mmHg and the “Max change in blood pressure” value [3] was 19 mmHg.
For `CN(C)CC(=O)N1C=CC(C)(C)C=C1.O=C(O)/C=C\C(=O)O`, the Activity [1] was 132 mmHg·h, the “Max change in blood pressure” value [2] was -52 mmHg and the “Max change in blood pressure” value [3] was -39 mmHg.
For `CC1(C)C=CN(C(=O)Nc2ccccc2)C=C1`, the “Max change in blood pressure” value [2] was -24 mmHg and the “Max change in blood pressure” value [3] was -15 mmHg.
With `CN(C)CCN1C=CC(c2ccccc2)(c2ccccc2)C=C1` the “Max change in blood pressure” value [2] was -30 mmHg and the “Max change in blood pressure” value [3] was -14 mmHg.
With `COc1ccc(CC(=O)N2C=CC(C)(C)C=C2)cc1OC` the “Max change in blood pressure” value [2] was -21 mmHg and the “Max change in blood pressure” value [3] was 23 mmHg.
`COC(=O)CCCN1C=CC(c2ccc(OC)cc2)(c2ccc(OC)cc2)C=C1` was tested, and the “Max change in blood pressure” value [2] was 11 mmHg and the “Max change in blood pressure” value [3] was -21 mmHg.
`COC(=O)CCN1C=CC(C)(C)C=C1` was tested, and the Activity [1] was 1360 mmHg·h, the “Max change in blood pressure” value [2] was -71 mmHg and the “Max change in blood pressure” value [3] was -19 mmHg.
With `COC(=O)CCCN1C=CC(C)(C)C=C1` the Activity [1] was 696 mmHg·h, the “Max change in blood pressure” value [2] was -42 mmHg and the “Max change in blood pressure” value [3] was -45 mmHg.
In the case of `CN(C)CCN1C=CC(C)(C)C=C1`, the Antihypertensive activity [1] was 281 mmHg·h, the “Max change in blood pressure” value [2] was -32 mmHg and the “Max change in blood pressure” value [3] was -10 mmHg.
With `COc1ccc(CCN2C=CC(c3ccccc3)(c3ccccc3)C=C2)cc1OC` the “Max change in blood pressure” value [2] was -7 mmHg and the “Max change in blood pressure” value [3] was -7 mmHg.
In the case of `CNC(=O)N1C=CC(C)(C)C=C1`, the “Max change in blood pressure” value [2] was -34 mmHg and the “Max change in blood pressure” value [3] was -41 mmHg.
`COC(=O)CCCCN1C=CC(C)(C)C=C1` was tested, and the Activity [1] was 943 mmHg·h, the “Max change in blood pressure” value [2] was -58 mmHg and the “Max change in blood pressure” value [3] was -11 mmHg.
In the case of `CNC(=O)N1C=CC(c2ccccc2)(c2ccccc2)C=C1`, the “Max change in blood pressure” value [2] was 17 mmHg and the “Max change in blood pressure” value [3] was -11 mmHg.
With `CC1(C)C=CN(C(=O)c2ccccc2)C=C1` the Antihypertensive activity [1] was 210 mmHg·h, the “Max change in blood pressure” value [2] was -21 mmHg and the “Max change in blood pressure” value [3] was -27 mmHg.
In the case of `CC1(C)C=CN(C(=O)c2ccc[nH]2)C=C1`, the “Max change in blood pressure” value [2] was 6 mmHg and the “Max change in blood pressure” value [3] was -7 mmHg.
For `O=C(c1ccccc1)N1C=CC(c2ccccc2)(c2ccccc2)C=C1`, the “Max change in blood pressure” value [2] was 11 mmHg and the “Max change in blood pressure” value [3] was 12 mmHg.
`Cc1csc(N2C=CC(C)(C)C=C2)n1` was tested, and the “Max change in blood pressure” value [2] was 14 mmHg and the “Max change in blood pressure” value [3] was -21 mmHg.
In the case of `CC1(C)C=CN(C(=O)c2cccnc2)C=C1`, the Antihypertensive activity [1] was 291 mmHg·h, the “Max change in blood pressure” value [2] was -19 mmHg and the “Max change in blood pressure” value [3] was -26 mmHg.
For `CC1(C)C=CN(C(=O)C(c2ccccc2)c2ccccc2)C=C1`, the “Max change in blood pressure” value [2] was -9 mmHg and the “Max change in blood pressure” value [3] was -6 mmHg.
`COC(=O)C1=C(C)NC(C)=C(C(=O)OC)C1c1ccccc1[N+](=O)[O-]` [NIFEDIPINE] was tested, and the “Max change in blood pressure” value [2] was -71 mmHg and the “Max change in blood pressure” value [3] was -68 mmHg.
